In ChEMBL document CHEMBL4350958, “Rational Design of Short Peptide Variants by Using Kunitzin-RE, an Amphibian-Derived Bioactivity Peptide, for Acquired Potent Broad-Spectrum Antimicrobial and Improved Therapeutic Potential of Commensalism Coinfection of Pathogens” (J Med Chem, 2019):
Converted amounts (≈) assume the structure as drawn. Where a SMILES comes first, the peptide text is derived from it.

Assays:
[1] = tested on: Escherichia coli; assay: Antibacterial activity against Escherichia coli ATCC 25922 measured after 24 hrs; format: functional; details: ATCC 25922, 24 h
Summary of the method: (§1)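 Broth microdilution adapted from NCCLS. Mid-log bacteria were diluted in MHB to a final (0.5–1) × 10^5 CFU mL−1. Peptides were serially diluted in 0.2% BSA and mixed with an equal volume of cells. After 24 h at 37 °C, MIC was read at A492 as the lowest concentration inhibiting 95% of growth. At least three independent experiments, each with three technical replicates.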

[2] = tested on: Escherichia coli; assay: Antibacterial activity against Escherichia coli UB1005 measured after 24 hrs; format: functional; details: UB1005, 24 h; summary of the method: as §1
[3] = tested on: Pseudomonas aeruginosa; assay: Antibacterial activity against Pseudomonas aeruginosa ATCC 27853 measured after 24 hrs; format: functional; details: ATCC 27853, 24 h; summary of the method: as §1
[4] = tested on: Escherichia coli; assay: Antibacterial activity against Escherichia coli K88 measured after 24 hrs; format: functional; details: K88, 24 h; summary of the method: as §1
[5] = tested on: Escherichia coli; assay: Antibacterial activity against Escherichia coli 078 measured after 24 hrs; format: functional; details: Escherichia coli, 078, 24 h; summary of the method: as §1
[6] = tested on: Candida parapsilosis; assay: Antifungal activity against Candida parapsilosis cgmcc2.3989 measured after 48 hrs by broth microdilution method; format: functional; details: Lodderomyces parapsilosis, cgmcc2.3989, 48 h
Summary of the method: (§2)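 Modified CLSI M27-A2 microdilution. Yeast colonies were diluted in MOPS-buffered RPMI 1640 to a final (0.5–1) × 10^3 CFU mL−1 and mixed with an equal volume of peptide serially diluted in 0.2% BSA. After 48 h at 28 °C, MIC was read at A492 as the lowest concentration inhibiting 95% of growth. At least three independent experiments, each with three technical replicates.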

[7] = tested on: Candida tropicalis; assay: Antifungal activity against Candida tropicalis cgmcc2.1975 measured after 48 hrs by broth microdilution method; format: functional; details: cgmcc2.1975, 48 h; summary of the method: as §2
[8] = tested on: Salmonella typhimurium; assay: Bactericidal activity against Salmonella typhimurium ATCC 14028 incubated for 24 hrs followed by replating on agar plate and measured after overnight incubation; format: functional, Salmonella enterica subsp. enterica serovar Typhimurium; details: Salmonella enterica, ATCC 14028, 24 h; read-out: MBC>99.9
Summary of the method: (§3)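 Mid-log bacteria diluted in MHB to (0.5–1) × 10^5 CFU/mL and mixed 1:1 with peptide serially diluted in 0.2% BSA. After 24 h at 37 °C, 50 μL of each mixture was plated on agar and incubated overnight. MBC taken as the lowest concentration killing >99.9% of cells. At least three independent experiments, each with three technical replicates.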

[9] = tested on: Escherichia coli; assay: Bactericidal activity against Escherichia coli K99 incubated for 24 hrs followed by replating on agar plate and measured after overnight incubation; format: functional; details: K99, 24 h, read-out: MBC>99.9; summary of the method: as §3
[10] = tested on: Staphylococcus aureus; assay: Bactericidal activity against Staphylococcus aureus ATCC 25923 incubated for 24 hrs followed by replating on agar plate and measured after overnight incubation; format: functional; details: ATCC 25923, 24 h, read-out: MBC>99.9
Summary of the method: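 After the 24 h, 37 °C MHB microdilution MIC assay, 50 μL from each well was plated on agar and incubated overnight. MBC taken as lowest peptide concentration killing >99.9% of cells. At least three independent experiments, each with three technical replicates.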

[11] = tested on: Erythrocyte; assay: Hemolytic activity in human RBC measured after 1 hr; format: ADME, cell-based
Summary of the method: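 Fresh healthy-donor human erythrocytes at ~1% (v/v) in PBS pH 7.4, mixed 1:1 with peptide (1–128 µM), 1 h at 37 °C. After centrifugation at 1000×g, supernatant hemoglobin read at 576 nm. Untreated cells set 0% and 0.1% Triton X-100 set 100%. MHC defined as the concentration giving >10% hemolysis. Three or more independent experiments, triplicates.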

[12] = tested on: Escherichia coli; assay: Antibacterial activity against Escherichia coli ATCC 25922 measured after 18 to 24 hrs in presence of NaCl; format: functional
[13] = tested on: Escherichia coli; assay: Antibacterial activity against Escherichia coli ATCC 25922 measured after 18 to 24 hrs in presence of CaCl2; format: functional
[14] = tested on: Escherichia coli; assay: Antibacterial activity against Escherichia coli ATCC 25922 measured after 18 to 24 hrs in presence of ZnCl2; format: functional
[15] = tested on: Escherichia coli; assay: Antibacterial activity against Escherichia coli ATCC 25922 measured after 18 to 24 hrs in presence of FeCl3; format: functional
[16] = tested on: Escherichia coli; assay: Antibacterial activity against Escherichia coli ATCC 25922 measured after 18 to 24 hrs in presence of NH4Cl; format: functional
[17] = tested on: Staphylococcus aureus; assay: Antibacterial activity against Staphylococcus aureus ATCC 29213 measured after 18 to 24 hrs in presence of KCl; format: functional
[18] = tested on: Staphylococcus aureus; assay: Antibacterial activity against Staphylococcus aureus ATCC 29213 measured after 18 to 24 hrs in presence of CaCl2; format: functional
[19] = tested on: Staphylococcus aureus; assay: Antibacterial activity against Staphylococcus aureus ATCC 29213 measured after 18 to 24 hrs in presence of FeCl3; format: functional
[20] = tested on: Candida albicans; assay: Antifungal activity against Candida albicans cgmcc2.2086 measured after 48 hrs in presence of NH4Cl by broth microdilution method; format: functional; details: cgmcc2.2086, 48 h
[21] = Therapeutic index, ratio of MHC10 for hemolytic activity in human RBC to MIC95 against Escherichia coli ATCC 25922; format: toxicity; details: human red blood cells (erythrocytes), pooled result: one value given for 9 cell lines, strains, targets or settings, read-out: TI
Summary of the method: (§4)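 Therapeutic index = MHC divided by MIC. MHC is the lowest concentration giving >10% lysis of human RBC (1 h, 37 °C, 1-128 µM, A576). MIC is 95% growth inhibition by broth microdilution: bacteria in MHB 24 h at 37 °C; Candida in MOPS-buffered RPMI 1640 at (0.5–1) × 10^3 CFU mL−1, 48 h at 28 °C.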

[22] = Therapeutic index, ratio of MHC10 for hemolytic activity in human RBC to MIC95 against Staphylococcus aureus ATCC 25923; format: toxicity; details: human red blood cells (erythrocytes), read-out: TI; summary of the method: as §4
[23] = Therapeutic index, ratio of MHC10 for hemolytic activity in human RBC to MIC95 against Candida albicans cgmcc2.2086; format: toxicity; details: human red blood cells (erythrocytes), read-out: TI; summary of the method: as §4
[24] = Therapeutic index, ratio of MHC10 for hemolytic activity in human RBC to MIC95 against Candida tropicalis cgmcc2.1975; format: toxicity; details: human red blood cells (erythrocytes), read-out: TI; summary of the method: as §4
[25] = Conformational stability in pH 7.4 sodium phosphate buffer assessed as absorption spectra at minimum dichroic band at 35 uM by CD spectra analysis; format: physicochemical; details: pH 7.4, 35 µM
Summary of the method: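 CD spectra from 190 to 250 nm of peptide at 35 μM in 10 mM PBS, 30 mM SDS micelles or 50% TFE, recorded in a 1.0-mm quartz cell. Ellipticity was converted to mean residue ellipticity. Three independent scans, each averaged over more than 3 runs.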

[26] = tested on: Escherichia coli; assay: Bactericidal activity against Escherichia coli 078 incubated for 24 hrs followed by replating on agar plate and measured after overnight incubation; format: functional; details: Escherichia coli, 078, 24 h; read-out: MBC>99.9
Summary of the method: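 After the 24 h, 37 °C MHB microdilution (0.5–1 × 10^5 CFU mL−1 inoculum, peptides diluted in 0.2% BSA), 50 μL from each well was plated on agar and incubated overnight. MBC was taken as the lowest concentration killing >99.9% of cells. Three or more independent experiments, each with triplicate technical replicates.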

Compound	MIC95 [1] [µM]	MIC95 [2] [µM]	MIC95 [3] [µM]	MIC95 [4] [µM]	MIC95 [5] [µM]	MIC95 [6] [µM]	MIC95 [7] [µM]	MHC10 [11] [µM]	MIC95 [12] [µM]	MIC95 [13] [µM]	MIC95 [14] [µM]	MIC95 [15] [µM]	MIC95 [16] [µM]	MIC95 [17] [µM]	MIC95 [18] [µM]	MIC95 [19] [µM]	MIC95 [20] [µM]	selectivity ratio [21]	selectivity ratio [22]	selectivity ratio [23]	further results
CC[C@H](C)[C@H](NC(=O)[C@H](CCCCN)NC(=O)[C@H](C)NC(=O)[C@H](C)N)C(=O)N[C@H](C(=O)N[C@@H](CC(C)C)C(=O)N[C@@H](CC(N)=O)C(=O)N1CCC[C@H]1C(=O)N[C@@H](CCCCN)C(=O)N[C@@H](Cc1ccccc1)C(=O)N[C@@H](CCCNC(=N)N)C(=O)N[C@@H](CS)C(=O)N[C@@H](CCCCN)C(=O)N[C@@H](C)C(=O)N[C@@H](C)C(=O)N[C@@H](Cc1ccccc1)C(=O)N[C@@H](CS)C(N)=O)[C@@H](C)CC (H-AAKIILNPKFRCKAAFC-NH2)	32 (≈ 60.6 µg/mL)	64 (≈ 121 µg/mL)	> 128	32 (≈ 60.6 µg/mL)	> 128	> 128	> 128	32	> 128	> 128	64	32	32	> 128	> 128	> 128	> 128	0.5	0.3	0.25	MBC [8]: 128 µM (≈ 242 µg/mL); MBC [9]: 64 µM (≈ 121 µg/mL); MBC [10]: > 128 µM; selectivity ratio [24]: 0.25; Wavelength of minimum CD band [25]: 200 nm
H-AAKIILNPKFR-NH2	> 128	> 128	> 128	> 128	> 128	> 128	> 128	> 128	> 128	> 128	> 128	> 128	> 128	> 128	> 128	> 128	> 128	2	2	2	selectivity ratio [24]: 2; Wavelength of minimum CD band [25]: 200 nm
H-AARIILRDRFR-NH2	≥ 128	> 128	> 128	> 128	> 128	> 128	> 128	> 128	> 128	> 128	> 128	> 128	> 128	> 128	> 128	> 128	> 128	2	2	2	selectivity ratio [24]: 2; Wavelength of minimum CD band [25]: 200 nm
H-AARIILRNRFR-NH2	32	16	> 128	32	16	> 128	> 128	> 128	128	> 128	32	32	16	> 128	> 128	> 128	> 128	9.33	2	2	MBC [8]: 64 µM; MBC [9]: 32 µM; MBC [26]: 32 µM; selectivity ratio [24]: 2; Wavelength of minimum CD band [25]: 200 nm
H-AARIILRPRFR-NH2	16	8	> 128	16	8	> 128	> 128	> 128	128	128	32	16	16	> 128	> 128	> 128	> 128	16	2	2	MBC [8]: 32 µM; MBC [9]: 32 µM; MBC [26]: 16 µM; selectivity ratio [24]: 2; Wavelength of minimum CD band [25]: 200 nm
